An excerpt weighted towards active compounds, which were near 1.3% of everything screened.
proCasp3 act: procaspase-3 (human) activation; P42574; recombinant procaspase-3 D3A, Ac-DEVD-pNA absorbance 405 nm; activation, % at 8.5 µM; 330,000 compounds, 0.11% hits;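 active means activation above the mean of all tested compounds plus 3 SD, cut at about 21% in these data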;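 further: 0% = DMSO alone and 100% = DMSO wells spiked with extra 5 µM PC-3 D3A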
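System: Procaspase-3 D3A mutant. Medium: Zinc-free 300 mM NaCl, 50 mM HEPES, 0.01% Triton X-100. Schedule: 1 h preincubation plus 2 h reaction at 25 °C. Measured by: 405 nm absorbance of p-nitroaniline, reads at 0 and 120 min. Read-out: percent activation relative to control range.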
procasp7 counter: counter-screen: procaspase-7 (human) activation. P55210. 330,000 compounds, 0.093% hits. recombinant procaspase-7, Ac-DEVD-pNA absorbance 405 nm; D23A/D198A/D206A triple mutant, cannot self-cleave; scale: DMSO 0, 5 µM enzyme 100. activation, % at 8.5 µM. AID 463210;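 active means percent activation above the screen-wide mean plus 3 SD, cut at about 25% in these data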
Target sequence (P55210 whole entry D23A/D198A/D206A): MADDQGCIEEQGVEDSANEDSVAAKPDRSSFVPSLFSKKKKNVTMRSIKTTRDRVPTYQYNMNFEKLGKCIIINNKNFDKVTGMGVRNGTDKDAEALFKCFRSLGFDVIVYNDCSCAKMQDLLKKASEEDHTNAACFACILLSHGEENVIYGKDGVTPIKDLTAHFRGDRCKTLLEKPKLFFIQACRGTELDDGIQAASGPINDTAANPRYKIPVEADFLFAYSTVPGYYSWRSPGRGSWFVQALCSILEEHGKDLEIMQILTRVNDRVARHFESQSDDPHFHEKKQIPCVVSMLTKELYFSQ
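Replicates: singlicate. Assay system: Procaspase-7 triple mutant (PC-7 D3A). Signal: 405 nm absorbance of p-nitroaniline. Times: 1 h preincubation, 2 h reaction. Buffer or medium: Zinc-free HEPES pH 7.4 with 300 mM NaCl, 0.01% Triton X-100. Also added: DEVD-pNA substrate. Benchmarks: DMSO wells as 0%, DMSO with 5 µM added PC-7 as 100%.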
CHT inh: human CHT choline transport inhibition. 310,000 compounds, 0.86% hits. CHT-expressing cells, membrane potential dye, choline response; active compounds read low. B-score at 10 µM;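 active means B-score over 3 SD under the library average, and starting fluorescence ratio not unusually high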;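 further: choline stimulus applied at its EC90 after an EC20 pre-addition; B-score computed on integrated fluorescence ratio after choline addition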
CHT allo act: allosterically activates the human high affinity choline transporter. AID 488977. CHT-expressing cells, membrane potential dye, choline EC20; active compounds read high; LV-AA mutant CHT in HEK293 cells. 310,000 compounds, 0.49% hits. B-score at 10 µM;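 active means initial fluorescence not abnormally high and integrated response B-score, plate-corrected, over 3 SD above library mean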
CHT act confirm: confirmation of human choline transporter (CHT) activators. AID 504833. shares compounds with CHT allo act. CHT-expressing cells, membrane potential dye fluorescence (FDSS); % of choline EC20–EC90 response window; HEK293 expressing CHT LV-AA mutant; choline added at its EC20. activation, % at 10 µM. 2,500 compounds, 91% hits;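 active means primary screen active, with duplicate mean activation above negative control mean plus 3 SD, cut at about 11% in these data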
HEK293 MP dye: CHT activator counter-screen hit in parental HEK293 cells | shares compounds with CHT allo act | membrane potential dye fluorescence (FDSS); measured after EC20 choline addition | 2,500 compounds, 62% hits | ratio readout change at 10 µM, hits read low | AID 623908;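 active means duplicate-averaged ratio beyond 3 SD from buffer wells, up or down, though filed actives are nearly all decreases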
Starred values were filed as active, the others as inactive; i = inactive; nt = not tested or not shown.

SMILES | proCasp3 act | procasp7 counter | CHT inh | CHT allo act | CHT act confirm | HEK293 MP dye
COc1ccc2[nH]cc(CCN)c2c1 | 1 | -5 | i | i | nt | nt
CCCc1c(C)nc(-c2ccc(C)cc2)nc1OC(=O)N(C)C | 12 | 5 | i | i | nt | nt
Cc1ccccc1NP(=O)(Oc1ccccc1F)Oc1ccccc1F | -7 | 0 | i | 6.3* | 9.9* | i
O=[N+]([O-])c1cccc2c([N+](=O)[O-])cccc12 | 10 | 9 | nt | nt | nt | nt
Cc1cc(N2CCNCC2)nc2ccccc12 | 1 | 1 | i | 7.5* | 60* | -65*
COc1cc(/C=C/c2nc3ccccc3c(=O)n2-c2ccc(O)cc2)ccc1O | 1 | -5 | i | i | 18* | i
CN1CCN(c2c(F)cc([N+](=O)[O-])c(N)c2Br)CC1 | 7 | 5 | i | 6.6* | 46* | -49*
O=C(Cc1ccccc1)N1CCN(Cc2cccnc2)CC1 | -8 | -3 | i | i | nt | nt
CC(C)OP(=O)(Oc1ccc(C(O)C(Cl)(Cl)Cl)cc1)OC(C)C (stereo unspecified) | 4 | 3 | i | i | nt | nt
CCC(=Nc1ccc2c(c1)CCC2)c1c(O)n(-c2ccc(OC)cc2)c(=O)[nH]c1=O | 6 | -11 | i | i | nt | nt
CNC(=S)N(C)CCc1cc2c(c(OC)c1C=C1C(=O)NC(=O)NC1=O)OCO2 | -12 | -14 | i | 7.3* | 51* | -56*
Nc1c([N+](=O)[O-])cc(F)c(N2CCNCC2)c1Br | 2 | 1 | i | i | 43* | -55*
Cc1ccc(-c2cc(-c3ccccc3)cc(-c3ccccc3)[n+]2-c2ccc(C(=O)O)cc2)cc1 | 1 | 2 | i | i | nt | nt
CCCOC(=O)c1ccc(-[n+]2c(-c3ccccc3)cc(-c3ccccc3)cc2-c2ccccc2)cc1 | 7 | 10 | i | 9.3* | 18* | i
CN1CCN(C(=O)COc2ccc(Oc3ccccc3)cc2)CC1 | 5 | 9 | i | i | nt | nt
COc1ccc2[nH]c3c(c2c1)CCN=C3C | 3 | -9 | i | 7.1* | 47* | -45*
Cn1c(=O)n(C)c2cc([N+](=O)[O-])c(N3CCNCC3)cc21 | -1 | 0 | i | 9.7* | 0 | i
O=C(CNC(=O)c1cccc(Cl)c1)Nc1ccc(Br)cc1C(=O)c1ccccc1 | 2 | 8 | i | 7.7* | 20* | i
CC(=O)c1cn(Cc2ccc(F)cc2)c2ccccc12 | -7 | -6 | i | i | nt | nt
CC[n+]1c(SC)ccc2cc(OC)ccc21 | 6 | 1 | i | i | 64* | -59*
O=C1CC2OCC=C3CN4CCC56c7cc([N+](=O)[O-])ccc7N1C5C2C3CC46 (stereo unspecified) | -5 | 6 | i | i | 51* | -50*
COc1ccc(Cc2nccc3cc(OC)c(OC)cc23)cc1OC | 9 | -15 | i | 8.6* | 59* | -66*
COc1c2c(cc3c1OCO3)CC[N+](C)=C2 | 7 | 2 | i | 9.2* | 58* | -60*
COc1ccc2c(c1OC)CN1CCc3cc4c(cc3[C@H]1C2)OCO4 | 10 | 0 | nt | nt | nt | nt
O=[N+]([O-])c1ccc(N2CCCC2)c2ncccc12 | 3 | -1 | i | i | nt | nt
SMILES | proCasp3 act | procasp7 counter | CHT inh | CHT allo act | CHT act confirm | HEK293 MP dye
Cc1ccc(S(=O)(=O)N(C)N=O)cc1 | -5 | -1 | i | i | nt | nt
CN1CCN(C(=O)O[C@H]2c3nccnc3C(=O)N2c2ccc(Cl)cn2)CC1 | 6 | 19 | i | 6.9* | 84* | -44*
Cc1ccc2c(c1)N(N=O)CCC2 | 0 | -3 | i | i | nt | nt
C1CCC2S[C@H]3CCCCC3NC2C1 (stereo partly specified) | -4 | 5 | i | i | nt | nt
Cc1cccc(NP(=O)(Oc2ccccc2)Oc2ccccc2)c1C | 0 | -1 | i | i | nt | nt
c1ccc(CCNCc2cccs2)cc1 | nt | nt | i | i | nt | nt

From PubChem
